The RNAGym collection of RNA variant scans (doi:10.1126/science.aae0568)
Variants at the floor of the assay were thinned out.

B1: tRNA (parent)
chain: GUUCCGUUGGCGUAAUGGUAACGCGUCUCCCUCCUAAGGAGAAGACUGCGGGUUCGAGUCCCGUACGGAACG

Variants of: B1
Assay: yeast fitness relative to wild type (ratio to wild type); higher = fitter; tRNA-Arg(CCU), competitive growth, 37 C, YPD
In short: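 Genotype frequency changes were the basis for Darwinian fitness relative to wild type. The frequencies came from 100-nucleotide paired-end sequencing of gene amplicons from the start population and each end population of pooled yeast strains with tRNA-Arg(CCU) gene variants at the native locus. Competition ran in YPD at 37°C for 24 hours in six replicates, genotypes needed ≥ 100 starting reads, and estimates < 0.5 were set to 0.5.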

| Variant | yeast fitness |
| --- | --- |
| GUUCCGUUGGCGAAAUGGUAAUGCGUCUCCCUCCUAAGGAGAAGACUGCGGGUUCGAGUCCCGUACGGAACG [U13A C22U] | 0.859 |
| GUUCCGUUGGCGAAAUGGUAACGGAUCUCCCUCCUAAGCCGAAGACUGCGCGUUCGAGUCCCGUACGGUCCG [U13A C24G G25A G39C A40C G51C A69U A70C] | ≤ 0.5 |
| GUUCCGUUGGCGAAAUGGUAACGUGUCUCCCUCCUAAGGAGAAGACUGGGGGUUCGAGUCCCGUACGGAACG [U13A C24U C49G] | ≤ 0.5 |
| GUUCCGUUGGCGAAAUGGUAACGCGUGUCCCUCCUAAGGAGAAGGCUGCGGGUUCGAGUCCCGAACGGAACG [U13A C27G A45G U64A] | 0.62 |
| GUUCCGUUGGCGAAAUGGUAACGCGUGUCCCUCCUAAGGAGAAGACUGCGGACUCGAGUCCCCUACGGAACG [U13A C27G G52A U53C G63C] | ≤ 0.5 |
| GUUCCGUUGGCGAAAUGGUAACGCGUUUCCCUCCUAAGGAGAAGACUGCGGGUUCGAGUCCCGUACGGAACG [U13A C27U] | 0.984 |
| GUUCCGUUGGCGAAAUGGUAACGCGUUUCCCUCCUAAGGAGAAGACUGCGGGUUGGAGUCCCGUACGGAACG [U13A C27U C55G] | ≤ 0.5 |
| GUUCCGUUGGCGAAAUGGUAACGCGUUUCCCUCCUAAGGAGAAGACUGCGGGUUCGAGUCACGUACGGAACG [U13A C27U C61A] | 0.619 |
| GUUCCGUUGGCGAAAUGGUAACGCGUUUCCCUCCUAAGGAGAAGACUGCUGGUUCGAGUCCCGUACGGAACG [U13A C27U G50U] | 0.674 |
| GUUCCGUUGGCGAAAUGGUAACGCGUCUGCCUCCUAAGGAGAGGACUGCGGGUUCGAGUCCCGUACGGAACG [U13A C29G A43G] | ≤ 0.5 |
| GUUCCGUUGGCGAAAUGGUAACGCGUCUGGCUCCUAAGGAGAAGACUGAGGGUUCCAGUCUCGUACGGAACG [U13A C29G C30G C49A G56C C61U] | 0.635 |
| GUUCCGUUGGCGAAAUGGUAACGCGUCUUCCUCCUAAGGAGAGGACUGCGGGUACGAGCCACGUACGGAACG [U13A C29U A43G U54A U59C C61A] | ≤ 0.5 |
| GUUCCGUUGGCGAAAUGGUAACGCGUCUCUCUCCUAAGGAGAAGACUGCGGGUUGGACUCCCGUACUGAACG [U13A C30U C55G G58C G67U] | ≤ 0.5 |
| GUUCCGUUGGCGAAAUGGUAACGCGUCUCCAUCCUAAGGAGAAAACUGCGGGUUCGAGUCCCGUGCGGAUCG [U13A C31A G44A A65G A70U] | ≤ 0.5 |
| GUUCCGUUGGCGAAAUGGUAACGCGUCUCCCUGCUAAGGAGAAGACUGCGGGUACGAGACCCGUACAGAACG [U13A C33G U54A U59A G67A] | 0.504 |
| GUUCCGUUGGCGAAAUGGUAACGCGUCUCCCUUCUAAGGAGAAGACUGCGGGUUCGAGUCCCGUACGGAACG [U13A C33U] | 0.754 |
| GUUCCGUUGGCGAAAUGGUAACGCGUCUCCCUUCUAAGGAGAAGCGUGCGGGUCCGAGUCCCGUACGGUACG [U13A C33U A45C C46G U54C A69U] | ≤ 0.5 |
| GUUCCGUUGGCGAAAUGGUAACGCGUCUCCCUCAUAGGGAGAAGACUGCGGGUUCGAGUCCCGUACGGAACG [U13A C34A A37G] | ≤ 0.5 |
| GUUCCGUUGGCGAAAUGGUAACGCGUCUCCCUCCUAAGGAGAAGAUUGCGGGUUCGAGUCCCGUACGGAACG [U13A C46U] | 0.875 |

| Variant | yeast fitness |
| --- | --- |
| GUUCCGUUGGCGAAAUGGUAACGCGUCUCCCUCCUAAGGAGAAGAUUGCGGGUUCGAGUCCCGUACCGAACG [U13A C46U G67C] | 0.53 |
| GUUCCGUUGGCGAAAUGGUAACGCGUCUCCCUCCUAAGGAGAAGACUGCGGGUUAGAGUGCGGUACGGAACG [U13A C55A C60G C62G] | ≤ 0.5 |
| GUUCCGUUGGCGAAAUGGUAACGCGUCUCCCUCCUAAGGAGAAGACUGCGGGUUUGAGUCCCGUCCGGAACG [U13A C55U A65C] | 0.596 |
| GUUCCGUUGGCGAAAUAGUAACGCGUCUCCCUCCUAAGGAGAAGACUGCGAGUUCGAGUCCUGUACCGAACG [U13A G17A G51A C62U G67C] | ≤ 0.5 |
| GUUCCGUUGGCGAAAUGCUCACGUGUCUCUCUCCUAAGGCGAAGACUGCGGGUUCGAGUCCCGUACGCAACG [U13A G18C A20C C24U C30U A40C G68C] | ≤ 0.5 |
| GUUCCGUUGGCGAAAUGGUAACCCGUGUCCCUCCUAAGGAGAAGACUGUGGGCUCGAGUCACGUACGAAACG [U13A G23C C27G C49U U53C C61A G68A] | ≤ 0.5 |
| GUUCCGUUGGCGAAAUGGUAACCCGUGUCCCUCCUAAGGAGAAGACUGCGGGCUCGAGUCACGUACGGAACG [U13A G23C C27G U53C C61A] | 0.509 |
| GUUCCGUUGGCGAAAUGGUAACGCCUCUCCCUCCUAAGGAGAAGGCUGCGGGUUCGAGUCCCGUACGGAACG [U13A G25C A45G] | 0.535 |
| GUUCCGUUGGCGAAAUGGUAACGCGUCUCCCUCCUAAAGAGAAGACUGGCGGUUCGAGUCCCGUACGGAGCG [U13A G38A C49G G50C A70G] | ≤ 0.5 |
| GUUCCGUUGGCGAAAUGGUAACGCGUCUCCCUCCUAAGAAGAAGACUGCGGGUUCGAGUCCCGUACGGAACG [U13A G39A] | 0.782 |
| GUUCCGUUGGCGAAAUGGUAACGCGUCUCCCUCCUAAGGACAAGACUGCGGAUUCGAGUCCCGUACGGAACG [U13A G41C G52A] | ≤ 0.5 |
| GUUCCGUUGGCGAAAUGGUAACGCGUCUCCCUCCUAAGGAGAAGACUGCAGGUUCGAGUCCCGUACGGAACG [U13A G50A] | 0.806 |
| GUUCCGUUGGCGAAAUGGUAACGCGUCUCCCUCCUAAGGAGAAGACUGCGAGUUCAAGUCCCGUACGGAACG [U13A G51A G56A] | 0.628 |
| GUUCCGUUGGCGAAAUGGUAACGCGUCUCCCUCCUAAGGAGAAGACUGCGGAUUCGAGUCCCGUACGGAACG [U13A G52A] | 0.643 |
| GUUCCGUUGGCGAAAUGGAAACGCGUCUCCCUCCUAAGGAGUAGACUGCGCGUUCGAGUCCCGUACGGAACG [U13A U19A A42U G51C] | ≤ 0.5 |
| GUUCCGUUGGCGAAAUGGCUACGCGUCUGCCUGCUAGGGAGAAGACUGUGGGUUCGAGUCCCGUAUGGAACG [U13A U19C A20U C29G C33G A37G C49U C66U] | 0.601 |
| GUUCCGUUGGCGAAAUGGUAACGCGGAUCCCUCCUAAGCAGGAGACUGCGCGUUCGAGUCCCGUAUGGUACG [U13A U26G C27A G39C A42G G51C C66U A69U] | ≤ 0.5 |
| GUUCCGUUGGCGAAAUGGUAACGCGUCCCCCUCCUAAGGAGAAGACUGCGGGUUCGAGUCCCGUACGGAACG [U13A U28C] | 0.992 |
